Bioassay records: PubChem BioAssay, The Scripps Research Institute Molecular Screening Center
Shown are actives, neighbours in structure and some others; about 2.4% of the full set was active somewhere.
NPY-Y2 antag = NPY-Y2 receptor antagonists, primary screen, cell-based. NPY-Y2 expressing cells, antagonist mode. inhibition, % at 2.7 µM. 0.99% of 140,000 active. AID 793, 2007;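 further: 0% = vehicle with agonist challenge and 100% = reference antagonist with challenge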
Target sequence (P49146 whole entry, looked up): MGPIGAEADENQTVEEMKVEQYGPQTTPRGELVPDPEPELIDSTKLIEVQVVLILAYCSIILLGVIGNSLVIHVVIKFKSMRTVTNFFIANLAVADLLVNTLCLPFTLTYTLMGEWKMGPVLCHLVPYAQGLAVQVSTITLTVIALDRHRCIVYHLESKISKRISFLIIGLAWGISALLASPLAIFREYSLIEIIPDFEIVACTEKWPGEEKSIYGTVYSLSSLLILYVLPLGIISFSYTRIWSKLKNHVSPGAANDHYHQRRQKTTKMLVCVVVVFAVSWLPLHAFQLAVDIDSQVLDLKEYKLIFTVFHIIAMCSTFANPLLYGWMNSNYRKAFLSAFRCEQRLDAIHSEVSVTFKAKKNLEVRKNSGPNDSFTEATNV
NPY Y1 blocker = NPY-Y1 receptor antagonists, primary screen, cell-based; Neuropeptide Y receptor type 1 (Homo sapiens), P25929; HEK293-CNG Y1 cells, membrane potential fluorescence; NPY at EC95, then isoproterenol; inhibition, % at 3.6 µM; 1% of 200,000 active; AID 1040, 2008;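 active means inhibition above the campaign mean inhibition of all tested compounds plus 3 SD, cut at about 20% in these data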;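 further: 0% = DMSO wells given NPY plus isoproterenol and 100% = isoproterenol alone without NPY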
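material = HEK293 cells with Y1 receptor plus CNG channel | also added = NPY 25 nM then isoproterenol 1 µM plus Ro 20-1724 25 µM | schedule = dye 3 h, compound 60 min room temperature, stimulation 45 min | measured by = membrane potential fluorescence | benchmarks = high control isoproterenol alone, low control NPY with isoproterenol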
S1P4 antag = S1P4 receptor antagonists, primary screen, cell-based | Sphingosine 1-phosphate receptor 4 (Homo sapiens), O95977 | S1P4-expressing cells, antagonist mode, reporter read-out | inhibition, % at 4.98 µM | 0.26% of 220,000 active | AID 1510, 2009; in the data active means inhibition above about 29%;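 further: 0% = wells stimulated with agonist and 100% = vehicle wells without agonist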
NPY2 pot ag = NPY-Y2 potentiators or agonists, primary screen, cell-based. activation, % at 3.6 µM. 0.45% of 220,000 active. AID 1359, 2008. cells expressing NPY-Y2, potentiator/agonist read-out; in the data active means activation above about 27%;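 further: cells stimulated with NPY near EC25 plus isoproterenol at EC100; 0% = vehicle plus submaximal agonist and 100% = vehicle plus saturating agonist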
S1P4 ag = S1P4 receptor agonists, primary screen, cell-based; Sphingosine 1-phosphate receptor 4 (Homo sapiens), O95977; S1P4-expressing cell line, agonist reporter assay; activation, % at 4.98 µM; 0.35% of 220,000 active; AID 1509, 2009; in the data active means activation above about 11%;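 further: 0% = DMSO vehicle and 100% = reference agonist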
NPY-Y1 PAM-ag = NPY-Y1 receptor potentiators or agonists, primary screen, cell-based | NPY-Y1 expressing cells, potentiator/agonist activation | Neuropeptide Y receptor type 1 (Homo sapiens), P25929 | 0.37% of 220,000 active | activation, % at 3.6 µM; in the data active means activation above about 33%, passing the limit was not always enough;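 further: cells stimulated with NPY at EC10 then isoproterenol at EC100; 0% = low agonist plus stimulus and 100% = saturating agonist plus stimulus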
NPY1 antag conf = NPY-Y1 receptor antagonists, retest of hits, confirmation, HEK293-CNG cells, membrane potential fluorescence, triplicate; 21% of 1,200 active; cAMP; NPY challenge against isoproterenol-raised cAMP; shares compounds with NPY Y1 blocker; inhibition, % at 3.6 µM; in the data active means inhibition above about 20%;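 further: 0% = vehicle with agonist plus stimulus and 100% = stimulus alone without agonist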
NPY-Y2 antag ct = NPY-Y2 receptor antagonists, selectivity check, confirmation, counter-screen for NPY-Y1 antagonist project, HEK293-CNG cells, membrane potential fluorescence, triplicate; shares compounds with NPY Y1 blocker; antagonism; cells given NPY, then isoproterenol; inhibition, % at 3.6 µM; 28% of 1,200 active;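 further: 0% = DMSO with agonist challenge and 100% = reference antagonist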
Starred values were filed as active, the others as inactive. Unless noted, no stated cut-off is given here; in the data, active means inhibition above about 17%; inactive means the rest.

For CCn1ncc(Br)c1C(=O)Nc1ccc(F)cc1F the results were NPY-Y2 antag 2, NPY Y1 blocker 2, S1P4 antag 1, NPY2 pot ag 4, S1P4 ag 0 and NPY-Y1 PAM-ag 2.
CCN(CC)S(=O)(=O)c1cccc2cccnc12 was read as NPY-Y2 antag -2, NPY Y1 blocker 1, S1P4 antag 1, NPY2 pot ag 3, S1P4 ag 3 and NPY-Y1 PAM-ag 10.
`COc1ccc(CNC(=O)c2c(C)oc3c2C(=O)c2ccccc2C3=O)cc1` gave NPY-Y2 antag 3, NPY Y1 blocker 2, S1P4 antag -7, NPY2 pot ag -7, S1P4 ag 0 and NPY-Y1 PAM-ag -7.
Screening Cc1cccc(OCCNC(=O)c2ccc(Oc3ccc(C(F)(F)F)cc3[N+](=O)[O-])cc2)c1 returned NPY-Y2 antag 9, NPY Y1 blocker 22*, S1P4 antag -8, NPY2 pot ag -27, S1P4 ag 0, NPY-Y1 PAM-ag -41, NPY1 antag conf 28* and NPY-Y2 antag ct 15.
OC(CON=C1c2ccccc2-c2ccccc21)CN1CCNCC1 (configuration not stated) was read as NPY Y1 blocker -6, S1P4 antag -21, NPY2 pot ag 16, S1P4 ag 1 and NPY-Y1 PAM-ag 37.
`OCCN1CCN(CCCc2c3c(cc4c2CCC4)CCC3)CC1` gave NPY-Y2 antag 4, NPY Y1 blocker 14, S1P4 antag -23, NPY2 pot ag 3, S1P4 ag 1 and NPY-Y1 PAM-ag 4.
Screening CCC(C)(C)n1nnnc1CN(Cc1ccc(Cl)cc1)Cc1ccco1 returned NPY-Y2 antag 17, NPY Y1 blocker 24*, S1P4 antag 9, NPY2 pot ag -23, S1P4 ag 0, NPY-Y1 PAM-ag -37, NPY1 antag conf 17 and NPY-Y2 antag ct 14.
For CC(C)(C)n1nnnc1C(c1cccs1)N(Cc1ccccc1)Cc1cccnc1 (configuration not stated) the results were NPY-Y2 antag 3, NPY Y1 blocker 26*, S1P4 antag -3, NPY2 pot ag -22, S1P4 ag 7, NPY-Y1 PAM-ag -11, NPY1 antag conf 9 and NPY-Y2 antag ct 3.
For COc1ccc(CCN2C(=O)C(O)=C(C(=O)c3ccco3)C2c2cccs2)cc1OC (configuration not stated) the results were NPY-Y2 antag 6, NPY Y1 blocker 23*, S1P4 antag -2, NPY2 pot ag -17, S1P4 ag 1, NPY-Y1 PAM-ag -27, NPY1 antag conf 7 and NPY-Y2 antag ct 7.
`CN(C)CCC1Sc2ccccc2Oc2ccccc21` (configuration not stated) gave NPY-Y2 antag 6, NPY Y1 blocker 27*, S1P4 antag 25, NPY2 pot ag -18, S1P4 ag -2, NPY-Y1 PAM-ag -41, NPY1 antag conf 4 and NPY-Y2 antag ct 5.
COc1cc(C)c(C)cc1S(=O)(=O)N1CCN(Cc2ccc3c(c2)OCO3)CC1 was read as NPY-Y2 antag 11, NPY Y1 blocker 24*, S1P4 antag -57, NPY2 pot ag -23, S1P4 ag 0, NPY-Y1 PAM-ag -43, NPY1 antag conf 13 and NPY-Y2 antag ct 11.
For COc1ccc(COc2cc(-c3cccc(OC)c3)nc3ccc(NC(=O)c4ccc(N(C)C)cc4)cc23)cc1 the results were NPY-Y2 antag 2, NPY Y1 blocker 43*, S1P4 antag 10, NPY2 pot ag -2, S1P4 ag 1, NPY-Y1 PAM-ag -32, NPY1 antag conf -2 and NPY-Y2 antag ct 2.
`O=C(NCCN1CCOCC1)c1cc(-c2ccco2)on1` gave NPY-Y2 antag 6, NPY Y1 blocker 21*, S1P4 antag -41, NPY2 pot ag 5, S1P4 ag 1, NPY-Y1 PAM-ag 4, NPY1 antag conf -1 and NPY-Y2 antag ct 0.
